# Reference: ChEMBL document CHEMBL4828746, “Design, synthesis and evaluation of heteroaryldihydropyrimidine analogues bearing spiro ring as hepatitis B virus capsid protein inhibitors” (Eur J Med Chem, 2021)
# Experiments:
# [1] = biological target: Core antigen (Hepatitis B virus) (UniProt Q03732); test: Inhibition of capsid protein in HBV infected in human HepDES19 cells assessed as inhibition of viral replication by measuring minus polarity DNA level at 3 uM incubated for 3 days by strand preferential qPCR analysis relative to control; set-up: scale not given: the % may be the effect or the level left; conditions: time 3.0 day
# [2] = biological target: Core antigen (Hepatitis B virus) (UniProt Q03732); test: Inhibition of capsid protein in HBV infected in human HepDES19 cells assessed as inhibition of viral replication by measuring minus polarity DNA level at 20 uM incubated for 3 days by strand preferential qPCR analysis relative to control; format: cell-based; set-up: scale not given: the % may be the effect or the level left; conditions: time 3.0 day
# Method in brief: (§1)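 HepDES19 cells (HepG2 line carrying a tetracycline-repressible HBV genotype D genome) seeded at 4 x 10^4/well without tetracycline. Compound added 48 h after induction in 1% DMSO, then 3 days at 37°C, 5% CO2. Lysates treated with micrococcal nuclease, then protease. Plus- or minus-strand DNA quantified by strand-preferential qPCR as % of DMSO control. Each compound screened at two concentrations only: 20 and 5 μM, or 10 and 3 μM.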
# [3] = biological target: Core antigen (Hepatitis B virus) (UniProt Q03732); test: Inhibition of capsid protein in HBV infected in human HepDES19 cells assessed as inhibition of viral replication by measuring plus polarity DNA level at 20 uM incubated for 3 days by strand preferential qPCR analysis relative to control; format: cell-based; set-up: scale not given: the % may be the effect or the level left; conditions: time 3.0 day
# Method in brief: as §1, with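 “tetracycline.” for “tetracycline. Compound added 48 h after induction in 1% DMSO, then 3 days at 37°C, 5% CO2.”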
# Hepatitis B virus [4] = test: Antiviral activity against HBV infected in human HepG2.2.15 cells assessed as inhibition of viral replication incubated for 8 days by southern blotting analysis; format: functional, organism-based; conditions: HepG2.2.15, 192 h
# [5] = biological target: Core antigen (Hepatitis B virus) (UniProt Q03732); test: Inhibition of capsid protein in HBV infected in human HepDES19 cells assessed as inhibition of viral replication by measuring plus polarity DNA level at 3 uM incubated for 3 days by strand preferential qPCR analysis relative to control; set-up: scale not given: the % may be the effect or the level left; conditions: time 3.0 day
# [6] = biological target: Core antigen (Hepatitis B virus) (UniProt Q03732); test: Inhibition of capsid protein in HBV infected in human HepDES19 cells assessed as inhibition of viral replication by measuring minus polarity DNA level at 5 uM incubated for 3 days by strand preferential qPCR analysis relative to control; format: cell-based; set-up: scale not given: the % may be the effect or the level left; conditions: time 3.0 day
# Method in brief: as §1, with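 “tetracycline.” for “tetracycline. Compound added 48 h after induction in 1% DMSO, then 3 days at 37°C, 5% CO2.”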
# Hepatitis B virus [7] = test: Antiviral activity against HBV infected in human HepG2.2.15 cells assessed as inhibition of viral replication in presence of 50% human serum albumin; format: functional
# [8] = biological target: Core antigen (Hepatitis B virus) (UniProt Q03732); test: Inhibition of capsid protein in HBV infected in human HepDES19 cells assessed as inhibition of viral replication by measuring plus polarity DNA level at 3 uM incubated for 3 days by strand preferential qPCR analysis relative to control; format: cell-based; set-up: scale not given: the % may be the effect or the level left; conditions: time 3.0 day
# Method in brief: as §1
# [9] = biological target: Core antigen (Hepatitis B virus) (UniProt Q03732); test: Inhibition of capsid protein in HBV infected in human HepDES19 cells assessed as inhibition of viral replication by measuring minus polarity DNA level at 3 uM incubated for 3 days by strand preferential qPCR analysis relative to control; format: cell-based; set-up: scale not given: the % may be the effect or the level left; conditions: time 3.0 day
# Method in brief: as §1
# [10] = biological target: Core antigen (Hepatitis B virus) (UniProt Q03732); test: Inhibition of capsid protein in HBV infected in human HepDES19 cells assessed as inhibition of viral replication by measuring plus polarity DNA level at 10 uM incubated for 3 days by strand preferential qPCR analysis relative to control; format: cell-based; set-up: scale not given: the % may be the effect or the level left; conditions: time 3.0 day
# Method in brief: as §1
# [11] = biological target: Core antigen (Hepatitis B virus) (UniProt Q03732); test: Inhibition of capsid protein in HBV infected in human HepDES19 cells assessed as inhibition of viral replication by measuring minus polarity DNA level at 10 uM incubated for 3 days by strand preferential qPCR analysis relative to control; format: cell-based; set-up: scale not given: the % may be the effect or the level left; conditions: time 3.0 day
# Method in brief: as §1
# Sequence of Core antigen (Hepatitis B virus) (Q03732 as listed by the source): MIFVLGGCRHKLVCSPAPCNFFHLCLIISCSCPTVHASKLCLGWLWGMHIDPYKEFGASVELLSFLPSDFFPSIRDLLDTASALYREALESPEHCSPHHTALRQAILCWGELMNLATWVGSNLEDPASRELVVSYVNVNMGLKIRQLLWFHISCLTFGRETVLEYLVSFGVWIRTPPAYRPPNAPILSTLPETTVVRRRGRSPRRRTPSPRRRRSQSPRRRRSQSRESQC
compound,measurement,setting,value
CCOC(=O)C1=C(CN2CCC3(CC2)CNC3)NC(c2nccs2)=NC1c1ccc(F)cc1Br (stereo unspecified),Activity,[1],70.8%
same,Activity,[2],93.4%
same,Activity,[3],113%
Nc1ccn([C@@H]2CS[C@H](CO)O2)c(=O)n1 [LAMIVUDINE],EC50,Hepatitis B virus [4],325 nM
same,Activity,[1],79.1%
same,Activity,[2],11.8%
same,Activity,[3],4%
same,Activity,[5],23.9%
CCOC(=O)C1=C(CN2CCC3(CCNC3)CC2)NC(c2nccs2)=NC1c1ccc(F)cc1Br (stereo unspecified),Activity,[1],72.5%
same,Activity,[2],99.6%
same,Activity,[3],105%
CCOC(=O)C1=C(CN2CCC3(CCN(C(=O)OC(C)(C)C)CC3)C2)NC(c2nccs2)=NC1c1ccc(F)cc1Br (stereo unspecified),Activity,[1],80.1%
same,Activity,[2],87%
same,Activity,[3],102%
CCOC(=O)C1=C(CN2CCC3(CCN(C(=O)OC(C)(C)C)C3)C2=O)NC(c2nccs2)=NC1c1ccc(F)cc1Br (stereo unspecified),Activity,[2],0.8%
same,Activity,[3],0.8%
same,Activity,[5],3.3%
same,Activity,[6],2.9%
CCOC(=O)C1=C(CN2CCOCC2)NC(c2nccs2)=N[C@H]1c1ccc(F)cc1Br,EC50,Hepatitis B virus [4],12 nM
same,Activity,[2],22.6%
same,EC90,Hepatitis B virus [7],0.0557 µg/mL
CCOC(=O)C1=C(CN2CCC3(CCN(C(=O)OC(C)(C)C)C3)C2)NC(c2nccs2)=NC1c1ccc(F)cc1Br (stereo unspecified),Activity,[1],67.1%
same,Activity,[2],28.8%
same,Activity,[3],16.8%
CCOC(=O)C1=C(CN2CC3(CCNC3)CC2=O)NC(c2nccs2)=NC1c1ccc(F)cc1Br (stereo unspecified),Activity,[2],68.9%
same,Activity,[3],120%
CCOC(=O)C1=C(CN2CCC3(CNC(=O)C3)C2)NC(c2nccs2)=NC1c1ccc(F)cc1Br (stereo unspecified),Activity,[2],2.5%
same,Activity,[3],3%
same,Activity,[5],2.8%
same,Activity,[6],2.3%
CCOC(=O)C1=C(CN2CCC3(CCNCC3)CC2)NC(c2nccs2)=NC1c1ccc(F)cc1Br (stereo unspecified),Activity,[1],67.1%
same,Activity,[2],97.7%
same,Activity,[3],106%
CCOC(=O)C1=C(CN2CCC3(CC2)CCN(C(=O)OC(C)(C)C)C3)NC(c2nccs2)=NC1c1ccc(F)cc1Br (stereo unspecified),Activity,[8],85.3%
same,Activity,[9],85%
same,Activity,[10],92.5%
same,Activity,[11],76.1%
CCOC(=O)C1=C(CN2CCC3(CCNCC3)C2)NC(c2nccs2)=NC1c1ccc(F)cc1Br (stereo unspecified),Activity,[1],69.9%
same,Activity,[2],86.4%
same,Activity,[3],88.4%
CCOC(=O)C1=C(CN2CCC3(CC2)CNC(=O)C3)NC(c2nccs2)=NC1c1ccc(F)cc1Br (stereo unspecified),Activity,[2],2.7%
same,Activity,[3],2.4%
same,Activity,[5],3.4%
same,Activity,[6],4%
CCOC(=O)C1=C(CN2CCC3(CCNC3)C2=O)NC(c2nccs2)=NC1c1ccc(F)cc1Br (stereo unspecified),Activity,[2],81.4%
same,Activity,[3],109%
CCOC(=O)C1=C(CN2CCC3(CC2)CN(C(=O)OC(C)(C)C)C3)NC(c2nccs2)=NC1c1ccc(F)cc1Br (stereo unspecified),Activity,[8],87.7%
same,Activity,[9],83.7%
same,Activity,[10],60.9%
same,Activity,[11],60.2%
CCOC(=O)C1=C(CN2CCC3(C2)CN(C(=O)OC(C)(C)C)C3)NC(c2nccs2)=NC1c1ccc(F)cc1Br (stereo unspecified),Activity,[1],85.3%
same,Activity,[2],56.5%
same,Activity,[3],54.7%
CCOC(=O)C1=C(CN2CC3(CNC3)CC2=O)NC(c2nccs2)=NC1c1ccc(F)cc1Br (stereo unspecified),Activity,[2],85.3%
same,Activity,[3],108%
CCOC(=O)C1=C(CN2CCC3(CC2)CNC3=O)NC(c2nccs2)=NC1c1ccc(F)cc1Br (stereo unspecified),Activity,[2],2.5%
same,Activity,[3],2.4%
same,Activity,[5],2.7%
same,Activity,[6],3.4%
CCOC(=O)C1=C(CN2CC3(C2)CN(C(=O)OC(C)(C)C)C3)NC(c2nccs2)=NC1c1ccc(F)cc1Br (stereo unspecified),Activity,[1],85.7%
same,Activity,[2],96.5%
same,Activity,[3],105%
CCOC(=O)C1=C(CN2CC3(CCN(C(=O)OC(C)(C)C)C3)CC2=O)NC(c2nccs2)=NC1c1ccc(F)cc1Br (stereo unspecified),Activity,[2],1.3%
same,Activity,[3],1.8%
same,Activity,[5],2.7%
same,Activity,[6],2.9%
CCOC(=O)C1=C(CN2CCC3(CNC3)C2)NC(c2nccs2)=NC1c1ccc(F)cc1Br (stereo unspecified),Activity,[1],84.5%
same,Activity,[2],88.8%
same,Activity,[3],82.2%
CCOC(=O)C1=C(CN2CC3(CC2=O)CN(C(=O)OC(C)(C)C)C3)NC(c2nccs2)=NC1c1ccc(F)cc1Br (stereo unspecified),Activity,[2],1.8%
same,Activity,[3],3.5%
same,Activity,[5],2.4%
same,Activity,[6],2.5%
CCOC(=O)C1=C(CN2CCC3(CC2)OCCO3)NC(c2nccs2)=NC1c1ccc(F)cc1Br (stereo unspecified),Activity,[2],3.4%
same,Activity,[3],3.4%
same,Activity,[5],3.8%
same,Activity,[6],3.1%
CCOC(=O)C1=C(CN2CCC3(CC2)CC(NC(=O)OC(C)(C)C)C3)NC(c2nccs2)=NC1c1ccc(F)cc1Br (stereo unspecified),Activity,[1],97.2%
same,Activity,[2],117%
same,Activity,[3],111%
CCOC(=O)C1=C(CN2CCC3(CC(=O)N(Cc4ccccc4)C3=O)C2)NC(c2nccs2)=NC1c1ccc(F)cc1Br (stereo unspecified),Activity,[2],2.2%
same,Activity,[3],2%
same,Activity,[5],3%
same,Activity,[6],2.8%
CCOC(=O)C1=C(CN2CC3(CNC3)C2)NC(c2nccs2)=NC1c1ccc(F)cc1Br (stereo unspecified),Activity,[1],85.9%
same,Activity,[2],94.8%
same,Activity,[3],87.4%
CCOC(=O)C1=C(CN2CCC3(CC2)CCN(C(=O)OC(C)(C)C)CC3)NC(c2nccs2)=NC1c1ccc(F)cc1Br (stereo unspecified),Activity,[8],93%
same,Activity,[9],74.5%
same,Activity,[10],91.1%
same,Activity,[11],110%
CCOC(=O)C1=C(CN2CCC3(CC2)CC(=O)NC3=O)NC(c2nccs2)=NC1c1ccc(F)cc1Br (stereo unspecified),Activity,[2],34.8%
same,Activity,[3],22.4%
same,Activity,[5],18.9%
same,Activity,[6],21.1%
CCOC(=O)C1=C(CN2CCC3(CCNC3=O)CC2)NC(c2nccs2)=NC1c1ccc(F)cc1Br (stereo unspecified),Activity,[2],37.8%
same,Activity,[3],18.3%
same,Activity,[6],44.1%
CCOC(=O)C1=C(CN2CCC3(CC2)CC(N)C3)NC(c2nccs2)=NC1c1ccc(F)cc1Br (stereo unspecified),Activity,[1],69.9%
same,Activity,[2],105%
same,Activity,[3],114%
